Data reported in ChEMBL document CHEMBL4346701, “Synthesis and biological evaluation of tryptophan-derived rhodanine derivatives as PTP1B inhibitors and anti-bacterial agents” (Eur J Med Chem, 2019).
≈ marks a conversion by molar mass, not a printed value.

Tests used:
[1] = test system: Staphylococcus aureus; experiment: Antibacterial activity against Staphylococcus aureus KCTC209 assessed as reduction in bacterial cell growth incubated for 24 hrs by ELISA; assay type: functional; conditions: KCTC209, 24 h
Outline: (§1)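 MICs determined by serial dilution in 96-well microtiter plates. The strain panel included Gram-positive S. aureus strains and multidrug-resistant clinical isolates. Gatifloxacin, moxifloxacin, norfloxacin and oxacillin served as antibacterial positive controls.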

[2] = test system: Staphylococcus aureus; experiment: Antibacterial activity against Staphylococcus aureus RN4220 assessed as reduction in bacterial cell growth incubated for 24 hrs by ELISA; assay type: functional; conditions: RN4220, 24 h; outline: as §1
[3] = test system: Staphylococcus aureus; experiment: Antibacterial activity against Quinolone-resistant Staphylococcus aureus CCARM 3519 assessed as reduction in bacterial cell growth incubated for 24 hrs by ELISA; assay type: functional; conditions: CCARM 3519, 24 h; outline: as §1
[4] = test system: Staphylococcus aureus; experiment: Potency index, ratio of MIC of gatifloxacin to MIC of compound for antibacterial activity against Staphylococcus aureus KCTC503 assessed as reduction in bacterial cell growth incubated for 24 hrs by ELISA; assay type: functional
[5] = test system: Staphylococcus aureus; experiment: Antibacterial activity against Quinolone-resistant Staphylococcus aureus CCARM 3505 assessed as reduction in bacterial cell growth incubated for 24 hrs by ELISA; assay type: functional; conditions: CCARM 3505, 24 h; outline: as §1
[6] = test system: Staphylococcus aureus; experiment: Antibacterial activity against Staphylococcus aureus KCTC503 assessed as reduction in bacterial cell growth incubated for 24 hrs by ELISA; assay type: functional; conditions: KCTC503, 24 h; outline: as §1
[7] = test system: Escherichia coli; experiment: Antibacterial activity against Escherichia coli 1924 assessed as reduction in bacterial cell growth incubated for 24 hrs by ELISA; assay type: functional; conditions: Escherichia coli, 1924, 24 h
Outline: (§2)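 MIC determined by serial dilution in 96-well microtiter plates. Strains used were E. coli 1924 and P. aeruginosa 2742 (Gram-negative), S. mutans 3289 (Gram-positive) and the fungus C. albicans 7535. Gatifloxacin, moxifloxacin, norfloxacin and oxacillin served as antibacterial reference agents, and fluconazole as the antifungal reference.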

[8] = target: T1, Tyrosine-protein phosphatase non-receptor type 1 (Homo sapiens, UniProt P18031); experiment: Inhibition of human recombinant GST-tagged PTP1B expressed in Escherichia coli BL21 (DE3) using pNPP as substrate measured for 2 mins by colorimetric analysis
T1 sequence (P18031 whole entry): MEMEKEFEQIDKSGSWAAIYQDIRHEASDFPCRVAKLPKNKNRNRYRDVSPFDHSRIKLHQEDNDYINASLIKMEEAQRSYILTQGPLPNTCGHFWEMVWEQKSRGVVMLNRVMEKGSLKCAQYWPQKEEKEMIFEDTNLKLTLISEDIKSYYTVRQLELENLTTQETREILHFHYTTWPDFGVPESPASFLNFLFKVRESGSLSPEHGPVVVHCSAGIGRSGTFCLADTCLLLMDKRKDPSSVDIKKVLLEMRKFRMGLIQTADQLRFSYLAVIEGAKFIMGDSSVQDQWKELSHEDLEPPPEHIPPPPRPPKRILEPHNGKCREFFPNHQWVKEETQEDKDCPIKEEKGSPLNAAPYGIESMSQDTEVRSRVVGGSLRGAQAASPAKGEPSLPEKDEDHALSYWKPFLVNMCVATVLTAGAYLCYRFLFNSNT

[9] = test system: Staphylococcus aureus; experiment: Antibacterial activity against Methicillin-resistant Staphylococcus aureus CCARM 3167 assessed as reduction in bacterial cell growth incubated for 24 hrs by ELISA; assay type: functional; conditions: CCARM 3167, 24 h; outline: as §1
[10] = test system: Pseudomonas aeruginosa; experiment: Antibacterial activity against Pseudomonas aeruginosa 2742 assessed as reduction in bacterial cell growth incubated for 24 hrs by ELISA; assay type: functional; conditions: Pseudomonas aeruginosa, 2742, 24 h; outline: as §2
[11] = test system: Candida albicans; experiment: Antifungal activity against Candida albicans 7535 assessed as reduction in bacterial cell growth incubated for 24 hrs by ELISA; assay type: functional; conditions: Candida albicans, 7535, 24 h; outline: as §2
[12] = test system: Streptococcus mutans; experiment: Antibacterial activity against Streptococcus mutans KCTC3289 assessed as reduction in bacterial cell growth incubated for 24 hrs by ELISA; assay type: functional; conditions: KCTC3289, 24 h; outline: as §2
[13] = test system: Staphylococcus aureus; experiment: Antibacterial activity against Methicillin-resistant Staphylococcus aureus CCARM 3506 assessed as reduction in bacterial cell growth incubated for 24 hrs by ELISA; assay type: functional; conditions: CCARM 3506, 24 h; outline: as §1
[14] = test system: Staphylococcus aureus; experiment: Potency index, ratio of MIC of norfloxacin to MIC of compound for antibacterial activity against Methicillin-resistant Staphylococcus aureus CCARM 3167 assessed as reduction in bacterial cell growth incubated for 24 hrs by ELISA; assay type: functional
[15] = test system: Staphylococcus aureus; experiment: Potency index, ratio of MIC of oxacillin to MIC of compound for antibacterial activity against Methicillin-resistant Staphylococcus aureus CCARM 3167 assessed as reduction in bacterial cell growth incubated for 24 hrs by ELISA; assay type: functional
[16] = test system: Staphylococcus aureus; experiment: Potency index, ratio of MIC of norfloxacin to MIC of compound for antibacterial activity against Methicillin-resistant Staphylococcus aureus CCARM 3506 assessed as reduction in bacterial cell growth incubated for 24 hrs by ELISA; assay type: functional
[17] = test system: Staphylococcus aureus; experiment: Potency index, ratio of MIC of oxacillin to MIC of compound for antibacterial activity against Methicillin-resistant Staphylococcus aureus CCARM 3506 assessed as reduction in bacterial cell growth incubated for 24 hrs by ELISA; assay type: functional
[18] = test system: Escherichia coli; experiment: Potency index, ratio of MIC of gatifloxacin to MIC of compound for antibacterial activity against Escherichia coli 1924 assessed as reduction in bacterial cell growth incubated for 24 hrs by ELISA; assay type: functional
[19] = test system: Escherichia coli; experiment: Potency index, ratio of MIC of moxifloxacin to MIC of compound for antibacterial activity against Escherichia coli 1924 assessed as reduction in bacterial cell growth incubated for 24 hrs by ELISA; assay type: functional
[20] = target: T2, Tyrosine-protein phosphatase non-receptor type 11 (Homo sapiens, UniProt Q06124); experiment: Inhibition of human recombinant GST-tagged SHP2 (catalytic domain […] residues) expressed in Escherichia coli BL21 (DE3) using pNPP as substrate measured for 2 mins by colorimetric analysis
T2 sequence (Q06124 whole entry): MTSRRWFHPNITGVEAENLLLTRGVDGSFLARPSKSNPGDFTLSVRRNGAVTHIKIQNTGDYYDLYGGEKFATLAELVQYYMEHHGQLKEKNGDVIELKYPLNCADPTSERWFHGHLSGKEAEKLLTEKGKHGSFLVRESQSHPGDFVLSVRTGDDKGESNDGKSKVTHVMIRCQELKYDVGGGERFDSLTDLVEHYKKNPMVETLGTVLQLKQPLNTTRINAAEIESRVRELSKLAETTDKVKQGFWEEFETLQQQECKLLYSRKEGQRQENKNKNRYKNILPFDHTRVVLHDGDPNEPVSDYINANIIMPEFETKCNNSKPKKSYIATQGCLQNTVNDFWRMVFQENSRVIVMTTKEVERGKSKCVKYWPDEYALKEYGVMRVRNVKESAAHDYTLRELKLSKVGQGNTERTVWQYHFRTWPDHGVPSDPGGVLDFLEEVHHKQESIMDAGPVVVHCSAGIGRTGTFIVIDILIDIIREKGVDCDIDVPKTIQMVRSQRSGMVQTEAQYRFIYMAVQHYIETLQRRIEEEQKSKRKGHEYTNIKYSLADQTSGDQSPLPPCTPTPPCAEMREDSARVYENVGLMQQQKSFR
Outline: (§3)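 pNPP hydrolysis assay. IC50 was derived by regression analysis and given as mean ± SD of three replications.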

[21] = target: T3, Tyrosine-protein phosphatase non-receptor type 2 (Homo sapiens, UniProt P17706); experiment: Inhibition of human recombinant GST-tagged TCPTP (catalytic domain […] residues) expressed in Escherichia coli BL21 (DE3) using pNPP as substrate measured for 2 mins by colorimetric analysis
T3 sequence (P17706 whole entry): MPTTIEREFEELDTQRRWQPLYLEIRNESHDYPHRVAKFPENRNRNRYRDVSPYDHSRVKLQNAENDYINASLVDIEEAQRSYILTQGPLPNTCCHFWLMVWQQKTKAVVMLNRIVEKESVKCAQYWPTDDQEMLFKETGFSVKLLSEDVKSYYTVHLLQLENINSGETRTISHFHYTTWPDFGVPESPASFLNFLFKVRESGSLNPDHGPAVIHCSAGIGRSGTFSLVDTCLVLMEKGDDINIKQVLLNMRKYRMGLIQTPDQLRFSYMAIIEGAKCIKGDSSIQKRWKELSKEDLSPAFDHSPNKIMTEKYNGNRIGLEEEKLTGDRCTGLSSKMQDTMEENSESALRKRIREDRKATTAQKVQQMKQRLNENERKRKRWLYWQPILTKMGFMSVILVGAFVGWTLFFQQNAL

[22] = target: Tyrosine-protein phosphatase non-receptor type 6 (Homo sapiens, UniProt P29350); experiment: Inhibition of human recombinant GST-tagged SHP1 (catalytic domain 244 to 570 residues) expressed in Escherichia coli BL21 (DE3) using pNPP as substrate measured for 2 mins by colorimetric analysis; outline: as §3
[23] = target: T4, M-phase inducer phosphatase 2 (Homo sapiens, UniProt P30305); experiment: Inhibition of human recombinant GST-tagged CDC25B expressed in Escherichia coli BL21 (DE3) using pNPP as substrate measured for 2 mins by colorimetric analysis; outline: as §3
T4 sequence (P30305 whole entry): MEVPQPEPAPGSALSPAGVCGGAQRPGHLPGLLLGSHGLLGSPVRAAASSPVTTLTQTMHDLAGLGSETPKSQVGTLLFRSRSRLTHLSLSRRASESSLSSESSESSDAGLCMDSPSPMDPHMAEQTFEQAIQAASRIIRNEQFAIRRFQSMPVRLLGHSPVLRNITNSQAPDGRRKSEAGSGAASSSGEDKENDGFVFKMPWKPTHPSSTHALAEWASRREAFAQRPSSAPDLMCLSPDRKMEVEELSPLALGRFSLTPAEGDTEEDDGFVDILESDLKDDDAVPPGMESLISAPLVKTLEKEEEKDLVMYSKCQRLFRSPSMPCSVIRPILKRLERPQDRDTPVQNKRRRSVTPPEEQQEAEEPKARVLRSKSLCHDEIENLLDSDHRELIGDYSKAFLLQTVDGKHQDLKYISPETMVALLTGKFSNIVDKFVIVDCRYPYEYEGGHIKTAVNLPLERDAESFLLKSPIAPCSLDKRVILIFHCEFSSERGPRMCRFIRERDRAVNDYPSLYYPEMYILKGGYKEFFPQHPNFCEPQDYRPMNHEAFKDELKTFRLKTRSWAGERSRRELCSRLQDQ

Sequence of Tyrosine-protein phosphatase non-receptor type 6 (P29350 whole entry, the tested form may be a part): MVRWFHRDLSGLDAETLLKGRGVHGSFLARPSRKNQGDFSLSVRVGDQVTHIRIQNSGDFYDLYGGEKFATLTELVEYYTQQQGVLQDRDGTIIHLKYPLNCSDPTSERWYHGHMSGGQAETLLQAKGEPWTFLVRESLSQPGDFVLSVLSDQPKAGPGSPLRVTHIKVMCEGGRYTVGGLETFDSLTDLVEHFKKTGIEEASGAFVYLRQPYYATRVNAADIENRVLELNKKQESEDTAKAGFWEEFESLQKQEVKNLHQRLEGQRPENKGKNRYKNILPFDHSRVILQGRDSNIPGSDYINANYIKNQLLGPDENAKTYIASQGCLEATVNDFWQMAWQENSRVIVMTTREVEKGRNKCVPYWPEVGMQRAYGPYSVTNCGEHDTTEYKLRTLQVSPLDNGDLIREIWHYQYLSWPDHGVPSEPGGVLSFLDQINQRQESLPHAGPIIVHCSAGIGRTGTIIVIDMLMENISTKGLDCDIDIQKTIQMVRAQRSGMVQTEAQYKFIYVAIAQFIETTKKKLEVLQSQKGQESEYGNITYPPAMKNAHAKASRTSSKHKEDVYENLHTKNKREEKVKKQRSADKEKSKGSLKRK

Row | SMILES | MIC [1] | MIC [2] | MIC [3] | Ratio [4] | MIC [5] | MIC [6] | MIC [7] | IC50 [8] | MIC [9] | MIC [10] | MIC [11] | MIC [12] | MIC [13] | Ratio [14] | Ratio [15] | Ratio [16] | Ratio [17] | other results
1 | O=C(O)C(Cc1c[nH]c2ccccc12)N1C(=O)/C(=C/c2cccc(OCc3ccc(Cl)cc3)c2)SC1=S (stereo not drawn) | 2 µg/mL (≈ 3.64 µM) | 2 µg/mL (≈ 3.64 µM) | 4 µg/mL (≈ 7.29 µM) | 2 | 2 µg/mL (≈ 3.64 µM) | 2 µg/mL (≈ 3.64 µM) | 2 µg/mL (≈ 3.64 µM) | 5760 nM | 2 µg/mL (≈ 3.64 µM) | > 64 µg/mL | > 64 µg/mL | 2 µg/mL (≈ 3.64 µM) | 4 µg/mL (≈ 7.29 µM) |  |  |  |  | 
2 | O=C(O)C(Cc1c[nH]c2ccccc12)N1C(=O)/C(=C/c2ccc3cc(OCc4ccc(Cl)cc4)ccc3c2)SC1=S (stereo not drawn) |  | 2 µg/mL (≈ 3.34 µM) | 4 µg/mL (≈ 6.68 µM) |  | 2 µg/mL (≈ 3.34 µM) |  | 2 µg/mL (≈ 3.34 µM) | 720 nM | 2 µg/mL (≈ 3.34 µM) | > 64 µg/mL | > 64 µg/mL | 2 µg/mL (≈ 3.34 µM) | 2 µg/mL (≈ 3.34 µM) | 4 | 64 | 4 | 64 | 
3 | COc1cc(/C=C2\SC(=S)N(C(Cc3c[nH]c4ccccc34)C(=O)O)C2=O)ccc1OCc1ccc(Cl)cc1Cl (stereo not drawn) | 2 µg/mL (≈ 3.26 µM) | 2 µg/mL (≈ 3.26 µM) | 2 µg/mL (≈ 3.26 µM) |  | 2 µg/mL (≈ 3.26 µM) | 2 µg/mL (≈ 3.26 µM) | 2 µg/mL (≈ 3.26 µM) | 700 nM | 2 µg/mL (≈ 3.26 µM) | > 64 µg/mL | > 64 µg/mL | 2 µg/mL (≈ 3.26 µM) | 2 µg/mL (≈ 3.26 µM) | 4 | 64 | 4 | 64 | 
4 | O=C(O)C(Cc1c[nH]c2ccccc12)N1C(=O)/C(=C/c2ccc(OCc3ccc(Br)cc3)cc2)SC1=S (stereo not drawn) | 4 µg/mL (≈ 6.74 µM) | 1 µg/mL (≈ 1.68 µM) | 2 µg/mL (≈ 3.37 µM) | 2 | 2 µg/mL (≈ 3.37 µM) | 2 µg/mL (≈ 3.37 µM) | 1 µg/mL (≈ 1.68 µM) | 2600 nM | 2 µg/mL (≈ 3.37 µM) | > 64 µg/mL | > 64 µg/mL | 1 µg/mL (≈ 1.68 µM) | 2 µg/mL (≈ 3.37 µM) | 4 | 64 | 4 | 64 | Ratio [18]: 2; Ratio [19]: 2
5 | O=C(O)C(Cc1c[nH]c2ccccc12)N1C(=O)/C(=C/c2ccc3cc(OCc4ccc(F)cc4)ccc3c2)SC1=S (stereo not drawn) | 4 µg/mL (≈ 6.86 µM) | 1 µg/mL (≈ 1.72 µM) | 2 µg/mL (≈ 3.43 µM) |  | 2 µg/mL (≈ 3.43 µM) | 2 µg/mL (≈ 3.43 µM) | 2 µg/mL (≈ 3.43 µM) | 450 nM | 2 µg/mL (≈ 3.43 µM) | > 64 µg/mL | > 64 µg/mL | 2 µg/mL (≈ 3.43 µM) | 2 µg/mL (≈ 3.43 µM) |  |  |  |  | IC50 [20]: 4.26 µM; IC50 [21]: 1120 nM; IC50 [22]: 1520 nM; IC50 [23]: 380 nM
